Tests used:
[1] = Compound was evaluated for -Log [fraction ionized x ED50 (protection)]; type: ADME
[2] = Partition coefficient (logP); type: physicochemical; settings: octanol/water
Method in brief: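 1-Octanol/water partition by titration: 10–40 mL aqueous test compound (1 mM) with 4–25 mL 1-octanol, stirred vigorously, titrated with 0.1 N NaOH; apparent pKa′ calculated, from which partition coefficient obtained.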

[3] = Dissociation constant (pKa); type: physicochemical
Mus musculus [4] = species: Mus musculus; experiment: Compound was evaluated for protection against tachycardia in mice; type: functional
Method in brief: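 Mice given test agent, then chloroform-induced tachycardia (modified Lawson method); efficacy scored as percentage of mice protected at each dose. Doses stepped ≥0.15 log unit up/down to give low, medium and high protection incidence; ED50 (mmol/kg) by Berkson logit chi-square method.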

Mus musculus [5] = species: Mus musculus; experiment: Compound was evaluated for ataxia in mice; type: functional
[6] = Therapeutic index is the ratio of ED50 (ataxia) to ED50 (protection) in mice; settings: mouse; read-out: TI

| SMILES | p[BH+50] [1] | logP [2] | pKa [3] | ED50 (Mus musculus [4]) [µmol/kg] | ED50 (Mus musculus [5]) [µmol/kg] | selectivity ratio [6] |
| --- | --- | --- | --- | --- | --- | --- |
| CCN(CC)CCC(=O)Nc1c(C)cccc1C | 0.9 | 2.21 | 8.83 | 130 | 210 | 1.6 |
| Cc1cccc(C)c1NC(=O)CC(C)N (configuration not stated) | 0.62 | 0.84 | 8.71 | 250 | 1640 | 6.6 |
| Cc1cccc(C)c1NC(=O)CCCC(C)N (configuration not stated) | 0.72 | 1.41 | 9.79 | 190 | 1170 | 6.2 |
| CCN(CC)C(C)CCCC(=O)Nc1c(C)cccc1C (configuration not stated) | 1 | 2.64 | 10.1 | 100 | 790 | 7.9 |
| CCN(CC)CCCCCC(=O)Nc1c(C)cccc1C | 0.89 | 2.95 | 10.2 | 130 | 670 | 5.2 |
| CCN(CC)CCCCC(=O)Nc1c(C)cccc1C | 0.92 | 2.42 | 9.96 | 120 | 660 | 5.5 |
| CCN(CC)C(C)CC(=O)Nc1c(C)cccc1C (configuration not stated) | 1.31 | 2.63 | 9.03 | 50 | 90 | 1.8 |
| Cc1cccc(C)c1NC(=O)CCCN | 0.1 | 0.71 | 9.35 | 800 | 3250 | 4.1 |
| Cc1cccc(C)c1NC(=O)CCCCCN | 0.57 | 1.29 | 10.1 | 270 | 2070 | 7.7 |
| CCN(CC)C(C)C(=O)Nc1c(C)cccc1C (configuration not stated) | 0.88 | 2.73 | 7.93 | 170 | 130 | 0.8 |
| CCN(CC)C(C)CCC(=O)Nc1c(C)cccc1C (configuration not stated) | 0.68 | 2.66 | 9.87 | 210 | 1150 | 5.5 |
| Cc1cccc(C)c1NC(=O)CCC(C)N (configuration not stated) | 0.45 | 1.08 | 9.36 | 360 | 2660 | 7.4 |
| CCN(CC)CCCC(=O)Nc1c(C)cccc1C | 0.86 | 2.06 | 9.52 | 140 | 760 | 5.4 |
| Cc1cccc(C)c1NC(=O)C(C)N(C)C (configuration not stated) | 0.94 | 1.53 | 7.33 | 250 | 200 | 0.8 |
| Cc1cccc(C)c1NC(=O)CCCCN | 0.51 | 1.02 | 9.81 | 310 | 1810 | 5.8 |
| CCN(CC)CCCCCCC(=O)Nc1c(C)cccc1C | 1.4 | 3.48 | 10.2 | 40 | 830 | 21 |
| Cc1cccc(C)c1NC(=O)CCN | 0.16 | 0.62 | 8.75 | 720 | 2300 | 3.2 |
| Cc1cccc(C)c1NC(=O)CN [GLYCINEXYLIDIDE] | 0.37 | 0.45 | 7.42 | 840 | 620 | 0.7 |
| CCN(CC)CC(=O)Nc1c(C)cccc1C [LIDOCAINE] | 0.88 | – | – | 210 | 180 | – |
| Cc1cccc(C)c1NC(=O)C(C)N (configuration not stated) [TOCAINIDE] | 0.5 | 0.76 | 7.54 | 550 | 760 | 1.4 |

From ChEMBL document CHEMBL1121654, “New antiarrhythmic agents. 6. Quantitative structure-activity relationships of aminoxylidides” (J Med Chem, 1981)
